Measurements: ChEMBL document CHEMBL1141084, “Analogues of thiolactomycin as potential antimalarial agents” (J Med Chem, 2005)

Tests used:
Trypanosoma cruzi = test: Inhibitory concentration against Trypanosoma cruzi [Tulahuen strain C2C4] in rat skeletal myoblasts upon incubation at 37 degrees C for 4 days in 5% CO2; type: functional, organism-based
[1] = system: Trypanosoma brucei rhodesiense; test: Inhibitory concentration against Trypanosoma brucei rhodesiense STIB 900 upon incubation at 37 degrees C in 5% CO2 for 72 hours; type: functional, organism-based
Plasmodium falciparum = test: In vitro inhibitory concentration against chloroquine-resistant, pyrimethamine-resistant Plasmodium falciparum K1; type: functional, organism-based
[2] = molecular target: T1, Beta-ketoacyl-ACP-synthase III (Plasmodium falciparum) (UniProt O77078); test: Percent inhibition of Plasmodium falciparum beta-Ketoacyl-acyl carrier protein synthase III activity (MBP-pfKASIII) expressed in E. coli cells using [1-14C]acetyl-CoA as radioligand upon incubation at 37 degrees C for 15 minutes with compound dissolved in 2% DMSO at 100 uM
T1 sequence (whole entry): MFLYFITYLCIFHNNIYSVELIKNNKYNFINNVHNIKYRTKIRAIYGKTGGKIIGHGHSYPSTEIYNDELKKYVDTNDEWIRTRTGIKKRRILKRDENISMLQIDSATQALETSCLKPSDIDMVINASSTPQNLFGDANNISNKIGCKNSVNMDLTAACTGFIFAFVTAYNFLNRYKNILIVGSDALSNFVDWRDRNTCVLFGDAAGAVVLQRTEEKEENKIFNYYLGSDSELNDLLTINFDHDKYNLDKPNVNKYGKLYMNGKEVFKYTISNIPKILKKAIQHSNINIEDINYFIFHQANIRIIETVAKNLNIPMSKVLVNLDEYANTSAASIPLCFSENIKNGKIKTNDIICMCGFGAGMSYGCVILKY

Leishmania donovani = test: Inhibitory concentration against amastigotes of Leishmania donovani strain MHOM/ET/67/L82 upon incubation at 37 degrees C for 72 hours using alamar blue
[3] = molecular target: T1, Beta-ketoacyl-ACP-synthase III (Plasmodium falciparum); test: Percent inhibition of recombinant Plasmodium falciparum beta-Ketoacyl-acyl carrier protein synthase III activity (MBP-pfKASIII) expressed in E. coli cells using [1-14C]acetyl-CoA as radioligand upon incubation at 37 degrees C for 15 minutes with compound dissolved in 2% DMSO at 10 uM; NA = no activity
Summary of the method: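 MBP-fused pfKASIII from E. coli BL21(DE3) codon+RIL, amylose-purified, 500 ng per reaction. Buffer: 100 mM NaH2PO4 pH 6.6, with 25 µM E. coli ACP prereduced with 1 mM β-mercaptoethanol (37 °C, 30 min), 1 µg E. coli FabD, 65 µM malonyl-CoA and 45 µM [1-14C]acetyl-CoA. 2% DMSO final; 37 °C, 15 min. Read-out: filter disks, TCA-washed, scintillation-counted.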

| Structure (SMILES) | IC50 (Trypanosoma cruzi; Trypanosoma cruzi, 96 h) [µM] | IC50 ([1]; Trypanosoma brucei, 72 h) [µM] | IC50 (Plasmodium falciparum; Plasmodium falciparum) [µM] | inhibition [2] [%] | IC50 (Leishmania donovani) [µM] | IC50 (Trypanosoma cruzi) [µM] | IC50 [1] [µM] | IC50 (Plasmodium falciparum) [µM] | inhibition [3] |
| --- | --- | --- | --- | --- | --- | --- | --- | --- | --- |
| CCCCCCCCCCCCCCCCC1(C)SC(O)=C(C)C1=O (stereo not given) | 28 | 62 | 25 | 55 | – | – | – | – | – |
| CC(C)=CCC1(C)SC(O)=C(C)C1=O (stereo in doubt; 1a) | – | – | – | 30 | 56 | > 142 | 182 | > 95 | – |
| CCCCCCCCCCCCCCCCC1(C)SC(O)=C(CC)C1=O (stereo not given) | 43 | 47 | 19 | 65 | – | – | – | – | – |
| C=CCOC1=C(CCC)C(=O)SC1(C)CCCCCCCCCC (stereo not given) | 80 | 14 | 1 | – | 66 | – | – | – | No activity |
| CC1SC(O)=C(Cc2ccccc2)C1=O (stereo not given) | > 408 | 408 | 195 | – | – | – | – | – | No activity |
| CCC1=C(O)OC(C)C1=O (stereo not given) | > 633 | > 633 | > 351 | – | – | – | – | – | – |
| C=CCC1(CCC)C(=O)SC(C)(CCCCCCCCCC)C1=O (stereo not given) | 47 | 9 | 19 | – | 82 | – | – | – | No activity |
| CCC1SC(O)=C(C)C1=O (stereo not given) | > 568 | > 568 | > 316 | – | – | – | – | – | No activity |
| CCCCCCCCCCC1(C)SC(O)=C(C)C1=O (stereo not given) | 68 | 171 | 36 | 30 | – | – | – | – | – |
| CCC1=C(O)SC(C)C1=O (stereo not given) | 568 | 357 | 233 | – | – | – | – | – | No activity |
| CCCCCCOCCOCCC1(C)SC(O)=C(CC)C1=O (stereo not given) | 195 | 119 | > 60 | – | – | – | – | – | No activity |
| CCCCCCCCCCC1(C)SC(=O)C(CCC)=C1OCCCCCCO (stereo not given) | 64 | 64 | 31 | 5 | 36 | – | – | – | – |
| CCCCCCCCCCC1(C)SC(O)=C(CC)C1=O (stereo not given) | 54 | 97 | 15 | 40 | – | – | – | – | – |
| CCCCCCC1(C)SC(O)=C(C)C1=O (stereo not given) | 127 | 112 | 139 | 10 | – | – | – | – | – |
| CCCCCCCCCCC1(C)OC(O)=C(CCCC)C1=O (stereo not given) | 70 | 13 | > 15 | 60 | – | – | – | – | – |
| CCCCCCCCCCC1(C)NC(=O)C(C(C)=O)=C1O (stereo not given) | 153 | 7 | 63 | – | 3 | – | – | – | No activity |
| CCCCCCCCCCCCCCCCC1(C)SC(O)=C(Cc2ccccc2)C1=O (stereo not given) | 14 | 32 | 7 | 50 | 2 | – | – | – | – |
| CCCCCCCCCCC1(C)SC(=O)C(CCC)=C1OCCCCCCO[Si](C)(C)C(C)(C)C (stereo not given) | 14 | 149 | 3 | 10 | 7 | – | – | – | – |
| CC(C)=CCC/C(C)=C/CC1(C)SC(O)=C(C)C1=O (stereo not given) | 68 | 190 | 40 | 45 | – | – | – | – | – |
| CCCC1=C(OC)C(C)SC1=O (stereo not given) | 359 | 9 | 45 | – | 100 | – | – | – | No activity |
| CCCCCCC1(C)SC(O)=C(CC)C1=O (stereo not given) | 195 | 71 | 61 | 5 | – | – | – | – | – |

| Structure (SMILES) | IC50 (Trypanosoma cruzi; Trypanosoma cruzi, 96 h) [µM] | IC50 ([1]; Trypanosoma brucei, 72 h) [µM] | IC50 (Plasmodium falciparum; Plasmodium falciparum) [µM] | inhibition [2] [%] | IC50 (Leishmania donovani) [µM] | IC50 (Trypanosoma cruzi) [µM] | IC50 [1] [µM] | IC50 (Plasmodium falciparum) [µM] | inhibition [3] |
| --- | --- | --- | --- | --- | --- | --- | --- | --- | --- |
| CCCCCCCCCCCCCCCCC1(CC)SC(O)=C(C)C1=O (stereo not given) | 49 | 130 | 35 | 40 | – | – | – | – | – |
| CCCCCCCCCCC1SC(O)=C(C)C1=O (stereo not given) | 164 | 6 | 72 | 30 | – | – | – | – | – |
| CCCCCCCCCCCCCCCCC1(C)SC(O)=C(CCC)C1=O (stereo not given) | 13 | 29 | 6 | 20 | 0.5 | – | – | – | – |
| CCCCCCCCC1(C)SC(O)=C(CC)C1=O (stereo not given) | 165 | 157 | 54 | – | – | – | – | – | No activity |
| CCCCCCCCCCC1(C)SC(O)=C(CCCC)C1=O (stereo not given) | 77 | 8 | 71 | 60 | – | – | – | – | – |
| CCCC1=C(O)C(C)(CCCCCCO)SC1=O (stereo not given) | 64 | 64 | 157 | – | 88 | – | – | – | No activity |
| CCCC1=C(O)SC(C)C1=O (stereo not given) | > 522 | 288 | > 290 | – | – | – | – | – | No activity |
| CCCCCCCCCCC1(C)SC(=O)C(CCC)=C1OCc1ccccc1 (stereo not given) | 13 | > 223 | 4 | – | > 74 | – | – | – | No activity |
| C=CCC1(C)C(=O)SC(C)C1=O (stereo not given) | > 488 | 79 | 62 | – | – | – | – | – | No activity |
| C=CCOC1=C(C)C(=O)SC1(C)CCCCCCCCCC (stereo not given) | 30 | 167 | 6 | 5 | – | – | – | – | – |
| CCCCCCCCC1(C)SC(O)=C(C)C1=O (stereo not given) | > 350 | 194 | 153 | 10 | – | – | – | – | – |
| CCCCCCCCCCC1(C)OC(O)=C(CC)C1=O (stereo not given) | 146 | 62 | 94 | – | – | – | – | – | – |
| CCCCCCCCCCC1(C)SC(=O)C(C/C=C(/C)CCC=C(C)C)(CCC)C1=O (stereo not given) | > 66 | > 200 | 77 | – | > 66 | – | – | – | No activity |
| CCCCCCCCCCC1(CC)SC(O)=C(C)C1=O (stereo not given) | 72 | 153 | 65 | 15 | – | – | – | – | – |
| CCCC1=C(O)C(C)(CCCCCCO[Si](C)(C)C(C)(C)C)SC1=O (stereo not given) | 150 | 2 | 37 | – | 1 | – | – | – | No activity |
| CC1=C(O)SC(C)C1=O (stereo not given) [THIOLACTONE] | > 624 | > 624 | > 347 | – | – | – | – | – | No activity |
| CCCC1(C/C=C(/C)CCC=C(C)C)C(=O)SC(C)C1=O (stereo not given) | 21 | 55 | 9 | 90 | 12 | – | – | – | – |
| CCCCCCCCCCC1(C)SC(O)=C(CCC)C1=O (stereo not given) | 56 | 21 | 10 | 55 | – | – | – | – | – |
| CCCCCCC1(C)OC(O)=C(C)C1=O (stereo not given) | > 424 | 247 | 222 | – | – | – | – | – | No activity |
| C=CCC1(C)C(=O)SC(C)(CCCCCCCCCC)C1=O (stereo not given) | 55 | 157 | 26 | 5 | – | – | – | – | – |
| CCCCCCCCCCC1(C)SC(O)=C(Cc2ccccc2)C1=O (stereo not given) | 64 | 132 | 50 | 70 | – | – | – | – | – |
